In test [1] the test system is Escherichia coli. In words: Bactericidal activity against sodB gene-deficient Escherichia coli K-12 3145 after 2 hrs. The test is classed as functional, organism-based.
Test [2] deals with Escherichia coli. In words: Bactericidal activity against sodB gene-deficient Escherichia coli K-12 3145 at 0.4 ug/ml. The test is classed as functional, organism-based.
Test [3] has as its system Escherichia coli. In words: Bactericidal activity against sodA gene-deficient Escherichia coli K-12 3144 after 2 hrs. The test is classed as functional, organism-based.
Test [4] deals with Escherichia coli. Put plainly: Bactericidal activity against sodA gene-deficient Escherichia coli K-12 3144 at 0.4 ug/ml. It is filed as functional, organism-based.
Test [5] deals with Escherichia coli. In words: Bactericidal activity against Escherichia coli K-12 BW25113 at 100 times MIC. It is filed as functional, organism-based.
Test [6] has as its system Escherichia coli. In words: Bactericidal activity against katG gene-deficient Escherichia coli K-12 3157 at 100 times MIC. The test is classed as functional, organism-based.
The test system of test [7] is Escherichia coli. Put plainly: Bactericidal activity against ahpC gene-deficient Escherichia coli K-12 3200 at 100 times MIC. The test is classed as functional, organism-based.
In test [8] the test system is Escherichia coli. Put plainly: Bactericidal activity against katG,katE gene-deficient Escherichia coli K-12 3201 at 100 times MIC. The test is classed as functional, organism-based.
In test [9] the test system is Escherichia coli. In words: Antimicrobial activity against ahpC gene-deficient Escherichia coli K-12 3200 by broth dilution method. It is filed as functional. Put shortly: (§1)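 Broth dilution in LB medium, about 10^5 bacteria per 1-ml tube, with drug concentrations rising in 50% increments. Tubes were incubated overnight at 37°C and read visually. MIC was the lowest concentration that prevented visible growth.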

Test [10] relates to Escherichia coli. Put plainly: Bactericidal activity against sodB gene-deficient Escherichia coli K-12 3145 after 18 hrs. It is filed as functional. To be noted: K-12 3145, 18 h.
For test [11], the system named is Escherichia coli. In words: Bactericidal activity against katE gene-deficient Escherichia coli K-12 3202 after 18 hrs. The test is classed as functional. The conditions noted are these: K-12 3202, 18 h.
Test [12] relates to Escherichia coli. In words: Antimicrobial activity against katE gene-deficient Escherichia coli K-12 3202 by broth dilution method. The test is classed as functional. In outline: as §1
Test [13] concerns Escherichia coli. Put plainly: Antimicrobial activity against sodB gene-deficient Escherichia coli K-12 DKsodB by broth dilution method. The test is classed as functional. In outline:
as §1

The test system of test [14] is Escherichia coli. In words: Bactericidal activity against sodA, sodB gene-deficient Escherichia coli K-12 3156 after 18 hrs. It is filed as functional. To be noted: K-12 3156, 18 h.
Test [15] concerns Escherichia coli. Put plainly: Bactericidal activity against sodB gene-deficient Escherichia coli K-12 DK after 18 hrs. It is filed as functional.
For test [16], the system named is Escherichia coli. In words: Bactericidal activity against katG gene-deficient Escherichia coli K-12 3157 after 18 hrs. The test is classed as functional. To be noted: K-12 3157, 18 h.
Test [17] concerns Escherichia coli. Put plainly: Antimicrobial activity against katG gene-deficient Escherichia coli K-12 3157 by broth dilution method. The test is classed as functional. In outline: as §1
For test [18], the system named is Escherichia coli. In words: Antimicrobial activity against Escherichia coli K-12 BW25113 by broth dilution method. The test is classed as functional. In outline: as §1
Test [19] concerns Escherichia coli. In words: Antimicrobial activity against katG,katE gene-deficient Escherichia coli K-12 3201 by broth dilution method. The test is classed as functional. In outline: as §1
For test [20], the system named is Escherichia coli. Put plainly: Bactericidal activity against Escherichia coli K-12 BW25113 after 18 hrs. It is filed as functional. To be noted: K-12 BW25113, 18 h.
For test [21], the system named is Escherichia coli. In words: Antimicrobial activity against sodA, sodB gene-deficient Escherichia coli K-12 3156 by broth dilution method. The test is classed as functional. In outline: as §1
The test system of test [22] is Escherichia coli. Put plainly: Antimicrobial activity against sodB gene-deficient Escherichia coli K-12 3145 by broth dilution method. It is filed as functional. Put shortly: as §1
Test [23] concerns Escherichia coli. Put plainly: Bactericidal activity against sodA gene-deficient Escherichia coli K-12 3144 after 18 hrs. It is filed as functional. To be noted: K-12 3144, 18 h.
Test [24] has as its system Escherichia coli. In words: Bactericidal activity against katG,katE gene-deficient Escherichia coli K-12 3201 after 18 hrs. The conditions noted are these: K-12 3201, 18 h. The test is classed as functional.
Test [25] concerns Escherichia coli. In words: Antimicrobial activity against sodA gene-deficient Escherichia coli K-12 3144 by broth dilution method. It is filed as functional. Put shortly:
as §1

In test [26] the test system is Escherichia coli. Put plainly: Bactericidal activity against ahpC gene-deficient Escherichia coli K-12 3200 after 18 hrs. The test is classed as functional. The conditions noted are these: K-12 3200, 18 h.
The subject of test [27] is Escherichia coli. In words: Bactericidal activity against katG gene-deficient Escherichia coli K-12 3157 at 10 times MIC pretreated with 100 mM thiourea relative to wild-type. The test is classed as functional.
Test [28] has as its system Escherichia coli. In words: Bactericidal activity against katG gene-deficient Escherichia coli K-12 3157 at 10 times MIC relative to wild-type. It is filed as functional.
The subject of test [29] is Escherichia coli. Put plainly: Bactericidal activity against katG,katE gene-deficient Escherichia coli K-12 3201 after 2 hrs relative to wild-type. It is filed as functional.
For test [30], the system named is Escherichia coli. In words: Bactericidal activity against sodB gene-deficient Escherichia coli K-12 DKsodB after 2 hrs. The test is classed as functional, organism-based.
Test [31] has as its system Escherichia coli. Put plainly: Bactericidal activity against katG gene-deficient Escherichia coli K-12 3157 after 2 hrs relative to wild-type. It is filed as functional.
Test [32] concerns Escherichia coli. In words: Bactericidal activity against sodA, sodB gene-deficient Escherichia coli K-12 3156 after 2 hrs relative to wild-type. The test is classed as functional.
Test [33] has as its system Escherichia coli. Put plainly: Bactericidal activity against katG,katE gene-deficient Escherichia coli K-12 3201 at 10 times MIC relative to wild-type. The test is classed as functional.
Test [34] has as its system Escherichia coli. Put plainly: Bactericidal activity against sodB gene-deficient Escherichia coli K-12 DKsodB at 0.4 ug/ml. It is filed as functional, organism-based.
Test [35] has as its system Escherichia coli. In words: Bactericidal activity against katG gene-deficient Escherichia coli K-12 3157 at 10 times MIC pretreated with 250 uM bipyridyl relative to wild-type. It is filed as functional.
The test system of test [36] is Escherichia coli. Put plainly: Bactericidal activity against katG gene-deficient Escherichia coli K-12 3157 after 2 hrs pretreated with 100 mM thiourea relative to wild-type. The test is classed as functional.
Test [37] deals with Escherichia coli. Put plainly: Bactericidal activity against sodA, sodB gene-deficient Escherichia coli K-12 3156 at 0.4 ug/ml relative to wild-type. The test is classed as functional.
The test system of test [38] is Escherichia coli. In words: Bactericidal activity against katG gene-deficient Escherichia coli K-12 3157 after 2 hrs pretreated with 250 uM bipyridyl relative to wild-type. The test is classed as functional.

Converted amounts (≈) assume the structure as drawn. The source made the active and inactive calls. No cut-off for these calls is given here.

`CCn1cc(C(=O)O)c(=O)c2cc3c(cc21)OCO3`: the result in the test with Escherichia coli [1], in the test on Escherichia coli [2], in the test with Escherichia coli [3] and with Escherichia coli [4] was Active.
In the case of `O=C(N[C@H](CO)[C@H](O)c1ccc([N+](=O)[O-])cc1)C(Cl)Cl`, the outcome in the test on Escherichia coli [5], in the test on Escherichia coli [6], in the test with Escherichia coli [7] and in the test with Escherichia coli [8] was inactive.
For `O=C(O)c1cn(C2CC2)c2cc(N3CCNCC3)c(F)cc2c1=O`, the result in the test on Escherichia coli [1], in the test with Escherichia coli [2], in the test with Escherichia coli [3] and with Escherichia coli [4] was Active.
With `CC1(C)S[C@@H]2[C@H](NC(=O)[C@H](N)c3ccccc3)C(=O)N2[C@H]1C(=O)O` [AMPICILLIN], the MIC in the test on Escherichia coli [9] stood at 15 µg/mL; in the test on Escherichia coli [12], 15 µg/mL; in the test on Escherichia coli [13] it was 15 µg/mL; against Escherichia coli [17], 15 µg/mL; with Escherichia coli [18], 15 µg/mL; with Escherichia coli [19] it was 30 µg/mL. The MIC against Escherichia coli [21], against Escherichia coli [22] and in the test on Escherichia coli [25] was 15 µg/mL each time. The MBC against Escherichia coli [10] was 80 µg/mL (≈ 229 µM); with Escherichia coli [11] it was 80 µg/mL (≈ 229 µM); with Escherichia coli [14], 20 µg/mL (≈ 57.2 µM); in the test on Escherichia coli [15], 80 µg/mL (≈ 229 µM); against Escherichia coli [16], 80 µg/mL (≈ 229 µM); against Escherichia coli [20] it was 80 µg/mL (≈ 229 µM). Also, the MBC against Escherichia coli [23] was 80 µg/mL (≈ 229 µM); against Escherichia coli [24], 80 µg/mL (≈ 229 µM); against Escherichia coli [26] it was 40 µg/mL (≈ 114 µM).
As to `c1ccc(-c2ccccn2)nc1` [DIPYRIDYL], the MIC against Escherichia coli [9], in the test on Escherichia coli [12], in the test on Escherichia coli [13], in the test on Escherichia coli [17], against Escherichia coli [18] and in the test with Escherichia coli [19] was 500 µM in each case. The MIC with Escherichia coli [21], against Escherichia coli [22] and with Escherichia coli [25] was 500 µM each time.
For `NC[C@H]1O[C@H](O[C@H]2[C@H](O)[C@@H](O[C@H]3O[C@H](CO)[C@@H](O)[C@H](N)[C@H]3O)[C@H](N)C[C@@H]2N)[C@H](O)[C@@H](O)[C@@H]1O` [KANAMYCIN], the MIC in the test with Escherichia coli [9] was 2.4 µg/mL; in the test on Escherichia coli [12], 0.6 µg/mL; with Escherichia coli [13], 0.6 µg/mL; against Escherichia coli [17], 0.6 µg/mL; against Escherichia coli [18] it was 0.6 µg/mL; against Escherichia coli [19], 1.2 µg/mL. Besides, the MIC against Escherichia coli [21], with Escherichia coli [22] and in the test on Escherichia coli [25] was 0.6 µg/mL throughout. Moreover, the MBC with Escherichia coli [10] amounted to 20 µg/mL (≈ 41.3 µM); against Escherichia coli [11], 20 µg/mL (≈ 41.3 µM); against Escherichia coli [14], 10 µg/mL (≈ 20.6 µM); in the test on Escherichia coli [15], 20 µg/mL (≈ 41.3 µM); in the test on Escherichia coli [16] it was 20 µg/mL (≈ 41.3 µM); in the test on Escherichia coli [20], 20 µg/mL (≈ 41.3 µM). The MBC worked out at 20 µg/mL (≈ 41.3 µM) with Escherichia coli [23], 20 µg/mL (≈ 41.3 µM) against Escherichia coli [24] and 10 µg/mL (≈ 20.6 µM) against Escherichia coli [26].
For the compound `CCn1cc(C(=O)O)c(=O)c2cc(F)c(N3CCNCC3)cc21` [NORFLOXACIN], the “fold change (FC)” value in the test with Escherichia coli [27], with Escherichia coli [28], with Escherichia coli [29], in the test on Escherichia coli [31], in the test on Escherichia coli [32] and in the test on Escherichia coli [33] was 10 throughout. Besides, the “fold change (FC)” value in the test with Escherichia coli [35], with Escherichia coli [36], with Escherichia coli [37] and in the test with Escherichia coli [38] was 10 in each case. Further, the MIC against Escherichia coli [9] turned out to be 0.04 µg/mL; against Escherichia coli [12], 0.04 µg/mL; with Escherichia coli [13], 0.04 µg/mL; with Escherichia coli [17], 0.04 µg/mL; in the test on Escherichia coli [18], 0.04 µg/mL; against Escherichia coli [19], 0.08 µg/mL. In addition, the MIC against Escherichia coli [21], in the test with Escherichia coli [22] and in the test on Escherichia coli [25] was 0.04 µg/mL in each case. In addition, the MBC in the test with Escherichia coli [10] was 0.32 µg/mL (≈ 1 µM); against Escherichia coli [11], 0.16 µg/mL (≈ 0.501 µM); against Escherichia coli [14] it was 0.16 µg/mL (≈ 0.501 µM); in the test on Escherichia coli [15], 0.32 µg/mL (≈ 1 µM); in the test with Escherichia coli [16], 0.16 µg/mL (≈ 0.501 µM); in the test with Escherichia coli [20] it was 0.32 µg/mL (≈ 1 µM). Further, the MBC against Escherichia coli [23] worked out at 0.32 µg/mL (≈ 1 µM); against Escherichia coli [24], 0.32 µg/mL (≈ 1 µM); against Escherichia coli [26] it was 0.16 µg/mL (≈ 0.501 µM). For the same compound, the outcome in the test on Escherichia coli [30], with Escherichia coli [1], with Escherichia coli [2], with Escherichia coli [34], in the test on Escherichia coli [3] and with Escherichia coli [4] was Active.

These data come from ChEMBL document CHEMBL1649176, “Contribution of oxidative damage to antimicrobial lethality” (2009).
